We go through six compounds from ChEMBL document CHEMBL1126092, “Design, synthesis, and biological evaluation of novel 4-substituted 1-methyl-1,2,3,6-tetrahydropyridine analogs of MPTP” (J Med Chem, 1992).

Usually Vmax stands for the rate approached at saturating substrate. Usually Km stands for the substrate concentration at which the rate is half of its maximum.

Structures are written as SMILES.

What all share (conditions): cattle
In data set [1] the target is T1, Amine oxidase [flavin-containing] B (Bos taurus, UniProt P56560).
T1 sequence (P56560 whole entry): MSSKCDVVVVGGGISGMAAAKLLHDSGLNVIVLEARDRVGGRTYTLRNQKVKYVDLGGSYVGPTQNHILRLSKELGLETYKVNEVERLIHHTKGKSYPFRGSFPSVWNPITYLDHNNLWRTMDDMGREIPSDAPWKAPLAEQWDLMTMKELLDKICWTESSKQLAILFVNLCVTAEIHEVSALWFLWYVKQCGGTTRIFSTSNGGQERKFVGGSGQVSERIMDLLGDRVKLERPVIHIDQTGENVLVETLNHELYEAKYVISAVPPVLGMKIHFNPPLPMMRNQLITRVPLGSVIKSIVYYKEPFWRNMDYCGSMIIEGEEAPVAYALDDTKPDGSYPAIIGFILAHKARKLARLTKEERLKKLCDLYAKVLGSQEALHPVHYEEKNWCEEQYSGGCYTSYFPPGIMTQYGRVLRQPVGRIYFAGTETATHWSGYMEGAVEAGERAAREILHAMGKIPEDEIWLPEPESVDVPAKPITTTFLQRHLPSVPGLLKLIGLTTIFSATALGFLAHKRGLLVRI
Put plainly: Selectivity ratio for Vmax and KM values against MAO-B enzyme from bovine liver mitochondria. The gist of the method: (§1)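 Bovine liver mitochondrial MAO-B, 0.05 unit/mL (unit = 1 μmol benzylamine→benzaldehyde per min; equivalent to 3.7 nmol protein), incubated at 37 °C in 0.1 M sodium phosphate pH 7.4. Reaction started by substrate addition, final 0.1–3.0 mM. Product formation monitored spectrophotometrically, initial rates taken 30–180 s after enzyme addition. Apparent Vmax and KM from double reciprocal plot.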

In data set [2] the target is T1, Amine oxidase [flavin-containing] B. The data set is described as follows: (§2) Tested against Monoamine oxidase B enzyme from bovine liver mitochondria. The gist of the method: as §1
Data set [3] deals with T2, Monoamine oxidase B (MAO-B) (Bos taurus, UniProt P56560).
T2 sequence (P56560 whole entry): T1 sequence (P56560 whole entry)
Described as §2. The gist of the method: as §1

With `CN1CC=C(OC(=O)N(C)C)CC1`, the Ratio in data set [1] is reported as 57.
Regarding `CN1CC=C(Sc2ccccc2)CC1`, the Ratio in data set [1] is on record as 3425.
In the case of `CN1CC=C(c2ccccc2)CC1`, the Vmax in data set [2] came to 204 nM/min. Further, the Km in data set [3] was determined as 390 µM. The Ratio in data set [1] came to 523.
For `CN1CC=C(OC(=O)N(C)c2ccccc2)CC1`, in data set [1], the Ratio was 67.
Same read-out and setting: next, `CN1CC=C(Cc2ccccc2)CC1`: 2674; `CN1CC=C(Oc2ccccc2)CC1`: 688.
